Results of several laboratories.
Target: RAF proto-oncogene serine/threonine-protein kinase (RAF1, Homo sapiens, UniProt P04049)

Compound | assay | conditions | remaining binding
O=C(N1CCS(=O)(=O)CC1)N1C[C@H](c2ccc(OC(F)(F)F)cc2)C[C@H](c2nc(C3CC3)no2)C1 | cell-free assay, competition with immobilised ligand | 1 µM | 100%
O=C(NCCCN1CCOCC1)c1ccc(Nc2nccc(-c3cc4ccccc4s3)n2)cc1 | binding, competition with immobilised ligand | 1 µM | 65%
CC(C)(O)c1cncc(-c2nc3ccc(F)cc3n2C2CC2)c1 | cell-free assay, competition with immobilised ligand | 1 µM | 83%
Cc1cnn2ncc(-c3ccnc(N(C)C)n3)c2c1 | binding | 1 µM | 100%
Cc1c(C(=O)O)cc(-c2ccc(C3CCNCC3)cc2)c2ccc(-c3ccc(C(F)(F)F)cc3)cc12 | binding, competition with immobilised ligand | 1 µM | 80%
C[C@@H](c1ccc(-n2cnc3c(N)ncnc32)cc1)N1CCc2nn(C)c(Cc3ccccc3)c2C1=O | binding, competition with immobilised ligand | 0.1 µM | 93%
CC(C)(C)c1ccc(-c2nc(CBr)nn2-c2cccc(O)c2)cc1 | cell-free assay, competition with immobilised ligand | 10 µM | 87%
FC(F)(F)Oc1cccc(-c2cnc3ccc(-c4ccncc4)nn23)c1 | cell-free assay, competition with immobilised ligand | 5 µM | 71%
CN(C)c1nccc(-c2cnn3ncccc23)n1 | binding | 1 µM | 100%
O=C(Nc1c[nH]nc1C(=O)NC1CCNCC1)c1cc(F)cc(F)c1 | binding, competition with immobilised ligand | 1 µM | 100%
F[C@@H]1CCN(c2nccc(-c3cnn4ncccc34)n2)C1 | binding | 1 µM | 100%
C[C@@H]1CN(c2ccc3ncc(-c4ccc5[nH]nc(C6CC6)c5c4)n3n2)C[C@H](C)O1 | binding, competition with immobilised ligand | 0.5 µM | 100%
C[C@H]1CCN(c2nccc(-c3cnn4ncccc34)n2)C1 | binding | 1 µM | 90%
COc1ncc2cc3ccccc3nc2c1C#N | cell-free assay, competition with immobilised ligand | 5 µM | 93%
COc1cnc(Nc2cccc(S(N)(=O)=O)c2)nc1N1CCN(c2ccccc2)CC1 | binding, competition with immobilised ligand | 1 µM | 100%
CC(=O)C1=C(C)N(c2cccc(C(F)(F)F)c2)C(=O)N[C@@H]1c1ccc(C#N)nc1 | cell-free assay, competition with immobilised ligand | 1 µM | 100%
N[C@H]1CCN(c2nccc(-c3cnn4ncccc34)n2)C1 | binding | 1 µM | 100%
C=CC(=O)N1CCC(C(=O)NCC(=O)N2CCN(c3nc(-c4cnc(N)nc4C(F)F)nc(N4CCOCC4)n3)CC2)CC1 | binding, competition with immobilised ligand | 1 µM | 93%
CCC(=O)N[C@@H]1CC[C@H](C(=O)N(C)c2ccc(-c3nc4ccccc4o3)cc2)C1 | cell-free assay, competition with immobilised ligand | 1 µM | 94%
O=C(c1ccc(Nc2ncc(Cl)c(-c3ccc(Cl)s3)n2)cc1)N1CCC(N2CCCC2)CC1 | binding, competition with immobilised ligand | 1 µM | 45%
COc1ccc2c(O[C@@H]3C[C@H]4C(=O)N[C@]5(C(=O)O)CC5/C=C\CCCCC[C@H](NC(=O)OC5CCCC5)C(=O)N4C3)cc(-c3csc(NC(=O)C(C)C)n3)nc2c1C (stereo partly drawn) | cell-free assay, competition with immobilised ligand | 1 µM | 95%
CN(CCCC(F)(F)F)c1nccc(-c2cnn3ncccc23)n1 | binding | 1 µM | 83%
Cc1nccc(COC(=O)N2C[C@@H]3[C@@H](CNC(=O)c4ccc5[nH]nnc5c4)[C@@H]3C2)n1 | cell-free assay, competition with immobilised ligand | 1 µM | 94%
CN(C)c1nccc(-c2cnc3ncccn23)n1 | binding | 1 µM | 67%
